From PubChem BioAssay
Hits are enriched below; roughly 1.5% of the tested compounds scored in any of these assays.
APJ antagonist – APJ receptor antagonism; P35414; CHO-K1 APJ beta-arrestin complementation, luminescence; inhibition, % at 20 µM; 330,000 compounds, 0.32% hits;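 active means inhibition above about 40% at 20 µM, limit read from the data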;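 further: cells challenged with 10 nM apelin-13 agonist together with compound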
APJ ag – activates the human apelin receptor APJ | activation, % at 20 µM | CHO-K1 APJ PathHunter beta-arrestin, luminescence; 0% DMSO wells, 100% apelin | P35414 | 330,000 compounds, 0.11% hits;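 active means activation more than six SD over the plate average, tested at 20 µM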
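Test system – PathHunter CHO-K1 APJ (AGTRL-1) beta-arrestin reporter cells · Input – 1000 cells/well · Compound – single test compound dose, 20 µM final, 1% DMSO · Times – compound stimulation 90 min at 25 °C, detection 60 min · Technique – beta-gal luminescence · Read-out basis – APJ–arrestin association signal · Control set – negative DMSO alone, positive Apelin-13 at 10 nM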
CCR6 antag – antagonists of human CCR6 receptor; 340,000 compounds, 0.49% hits; P51684; CHO-K1 CCR6 PathHunter beta-arrestin, luminescence, CCL20-stimulated; inhibition, % at 20 µM; AID 493098;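 active means compounds whose inhibition of the agonist-driven luminescence signal at 20 µM reaches about 50%, limit read from the data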;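 further: cells stimulated with CCL20 at 14 nM final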
EBI2 block – EBI2 (human) antagonism; P32249; EBI2 beta-arrestin recruitment, luminescence, 7a,25-OHC stimulated; inhibition, % at 5 µM; 360,000 compounds, 0.81% hits; in the data active means inhibition above about 38%;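 further: enzyme fragment complementation signal reports receptor beta-arrestin coupling in cells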
CXCR6 block – inhibitors of human CXCR6 receptor; O00574; CHO-K1 PathHunter CXCR6 beta-arrestin, luminescence; inhibition, % at 20 µM; 360,000 compounds, 0.36% hits; AID 602244; in the data active means inhibition above about 34%, passing the limit was not always enough;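 further: antagonist mode with CXCL16 agonist at 10 nM final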
Target sequence (O00574 whole entry, looked up): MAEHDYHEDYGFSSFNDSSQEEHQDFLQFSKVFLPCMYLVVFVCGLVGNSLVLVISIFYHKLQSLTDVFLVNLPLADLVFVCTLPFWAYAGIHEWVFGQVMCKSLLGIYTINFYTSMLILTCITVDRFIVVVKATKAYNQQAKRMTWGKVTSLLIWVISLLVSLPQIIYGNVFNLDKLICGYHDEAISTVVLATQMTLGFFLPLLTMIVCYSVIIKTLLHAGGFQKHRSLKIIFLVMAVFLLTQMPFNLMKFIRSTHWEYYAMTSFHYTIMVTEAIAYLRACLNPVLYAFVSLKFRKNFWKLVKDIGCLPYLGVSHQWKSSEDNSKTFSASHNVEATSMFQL
Numbers stand for hits.

For CSC(=S)N/N=C(\C)c1ccccc1 the results were APJ antagonist 47, APJ ag inactive, CCR6 antag 57, EBI2 block inactive and CXCR6 block inactive.
For C[C@@H](C(=O)Nc1ccc2ccccc2c1)[C@@H]1C[C@@]1(C)[C@@H](NC(=O)c1ccccc1)c1ccccc1 the results were APJ antagonist inactive, APJ ag inactive, CCR6 antag inactive, EBI2 block 54 and CXCR6 block inactive.
For COCCn1c(C)cc(C(=O)COC(=O)/C=C/c2c(C)nn(C3CCS(=O)(=O)C3)c2Cl)c1C (centres undefined) the results were APJ antagonist inactive, APJ ag inactive, CCR6 antag inactive, EBI2 block inactive and CXCR6 block inactive.
`CCc1ccc(NC(=O)CS(=O)CC(=O)Nc2ccc(N3CCOCC3)cc2)cc1` (centres undefined) gave APJ antagonist inactive, APJ ag inactive, CCR6 antag inactive, EBI2 block inactive and CXCR6 block inactive.
CC(=O)NC(c1ccccc1)c1cc(Cl)c2cccnc2c1O (centres undefined) was read as APJ antagonist inactive, APJ ag inactive, CCR6 antag inactive, EBI2 block inactive and CXCR6 block inactive.
`Cc1cc(C)nc(CCNC(=O)c2cc(COc3ccccc3)on2)n1` gave APJ antagonist inactive, APJ ag inactive, CCR6 antag inactive, EBI2 block inactive and CXCR6 block inactive.
`COC(=O)c1sc(N)c(C(=O)OC)c1CSc1nc2sc3c(c2c(=O)n1C)CCC3` gave APJ antagonist inactive, APJ ag inactive, CCR6 antag inactive, EBI2 block inactive and CXCR6 block 52.
Screening O=C(N/N=C/c1cc([N+](=O)[O-])ccc1O)c1cccc2cc[nH]c12 returned APJ antagonist inactive, APJ ag inactive, CCR6 antag inactive, EBI2 block 63.4 and CXCR6 block inactive.
Screening COc1ccc(CN2C(=O)CNC2=S)cc1 returned APJ antagonist inactive, APJ ag inactive, CCR6 antag inactive, EBI2 block inactive and CXCR6 block inactive.
O=C1/C(=C/c2ccc(N3CCOCC3)o2)SC(=Nc2ccccc2)N1CCc1c[nH]c2ccccc12 was read as APJ antagonist inactive, APJ ag inactive, CCR6 antag inactive, EBI2 block 83 and CXCR6 block inactive.
Screening O=C(CN1CCN(c2nc(-c3ccccc3)cs2)CC1)NNC(=O)c1ccc(Br)cc1 returned APJ antagonist inactive, APJ ag inactive, CCR6 antag inactive, EBI2 block inactive and CXCR6 block inactive.
Screening Cc1cc(N/N=C/c2ccc(O)cc2O)nc(-n2nc(C)cc2C)n1 returned CCR6 antag 93.0, EBI2 block 84.5 and CXCR6 block 92.1.
For Cc1[nH]n(-c2ccccc2)c(=O)c1/C=N/N1C(=O)c2cccc3cccc(c23)C1=O the results were APJ antagonist inactive, APJ ag inactive, CCR6 antag 73.5, EBI2 block inactive and CXCR6 block 52.5.
For Cc1ccc(S(=O)(=O)N2CCN(C(=O)c3sccc3-c3ccccc3)CC2)cc1 the results were APJ antagonist inactive, APJ ag inactive, CCR6 antag inactive, EBI2 block inactive and CXCR6 block inactive.
Screening CS(=O)(=O)c1nc(-c2ccc(Br)cc2)cc(-c2ccccc2)c1C#N returned APJ antagonist inactive, APJ ag inactive, CCR6 antag inactive, EBI2 block 81.1 and CXCR6 block inactive.
`COC(CNC(=O)c1ccc2c3c(onc13)-c1ccccc1C2=O)OC` gave APJ antagonist inactive, APJ ag inactive, EBI2 block inactive and CXCR6 block 56.
Screening COc1cc(/C=N/Nc2nc(C)nc3c2cnn3-c2ccccc2)ccc1O returned CCR6 antag inactive, EBI2 block 56 and CXCR6 block inactive.
For CCCCn1c(N)c(C(=S)NC(=O)CC(C)C)c(=O)n(C)c1=O the results were EBI2 block inactive and CXCR6 block 47.7.
CCN(CC)C(=S)SCC(=O)c1ccccc1 was read as APJ antagonist inactive, APJ ag inactive, CCR6 antag inactive, EBI2 block inactive and CXCR6 block inactive.
Screening COc1cc(NC(=S)Nc2cccc(Cl)c2Cl)c(OC)cc1Cl returned APJ antagonist inactive, APJ ag inactive, CCR6 antag inactive, EBI2 block inactive and CXCR6 block inactive.
For Cc1ccccc1Oc1cc(-n2ncc(Cl)c(Cl)c2=O)ncn1 the results were CCR6 antag 65, EBI2 block 68 and CXCR6 block 46.
Cc1cc2oc(=O)cc(Cn3ncc(Cl)c(Cl)c3=O)c2cc1Cl was read as APJ antagonist inactive, APJ ag inactive, CCR6 antag inactive, EBI2 block 50 and CXCR6 block inactive.
Screening Cc1ccc(CN2CCCN(Cc3c(C)cc(C)cc3C)S2(=O)=O)cc1 returned APJ antagonist inactive, APJ ag inactive, CCR6 antag inactive, EBI2 block inactive and CXCR6 block inactive.
CCN(CC)C(=O)c1ccc(-c2ccccc2)cc1 was read as APJ antagonist inactive, APJ ag inactive, CCR6 antag inactive, EBI2 block inactive and CXCR6 block inactive.
C/C(=N\Nc1ccc(C(=O)c2c(C)cc3ccccn23)cc1[N+](=O)[O-])c1ccc(O)cc1 was read as APJ antagonist inactive, APJ ag inactive, CCR6 antag inactive, EBI2 block inactive and CXCR6 block 47.
COC(=O)c1cc(=O)n(CCc2ccccc2F)c(=Nc2ccc(F)c(Cl)c2)s1 was read as APJ antagonist inactive, APJ ag inactive, CCR6 antag inactive, EBI2 block 69 and CXCR6 block inactive.
Screening O=C(c1ccco1)c1coc2c1cc(O)c1ccccc12 returned APJ antagonist inactive, APJ ag inactive, CCR6 antag inactive, EBI2 block inactive and CXCR6 block inactive.
`O=[N+]([O-])c1ccc(NN=Cc2ccc(O)cc2O)nc1` gave CCR6 antag 63.0, EBI2 block inactive and CXCR6 block inactive.
`COc1cc(/C=C/c2cc(OC(C)=O)c3ccccc3n2)c(OC(C)=O)c([N+](=O)[O-])c1` gave APJ antagonist inactive, APJ ag inactive, CCR6 antag 63, EBI2 block inactive and CXCR6 block inactive.
`COc1ccc(-n2c(Cc3cccn3C)nnc2SCC(=O)Nc2ccccc2)cc1` gave APJ antagonist inactive, APJ ag inactive, CCR6 antag inactive, EBI2 block inactive and CXCR6 block inactive.
For CC1=NC(Nc2nc(C)c3ccccc3n2)=NC(C)(C)C1 the results were CCR6 antag 58, EBI2 block inactive and CXCR6 block inactive.
`CC(=O)c1ccc(N=Nc2c(C)[nH]n(-c3ccccc3)c2=O)cc1` gave APJ antagonist inactive, APJ ag inactive, CCR6 antag inactive, EBI2 block inactive and CXCR6 block 40.5.
For COc1ccc(NC(=O)COc2cc(C)cc(C)c2)cc1S(=O)(=O)N1CCCCC1 the results were APJ antagonist inactive, APJ ag inactive, CCR6 antag inactive, EBI2 block inactive and CXCR6 block inactive.
`CC(C)(C)c1cc(C(c2cccnc2)N2CCN(CCO)CC2)cc(C(C)(C)C)c1O` (centres undefined) gave APJ antagonist inactive, APJ ag inactive, CCR6 antag 61.8, EBI2 block inactive and CXCR6 block inactive.
